Among all 190,000 compounds or so, fewer than 10 were called active.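 Rule for the calls: active = over 50% inhibition of intestinal alkaline phosphatase at 20 µM in the single-dose screen; inactive = the rest.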 Only a sample is shown.
Tested on: alkaline phosphatase, intestinal [Bos taurus]
Assay: IAP enzyme activity blockers – biochemical, bovine IAP, CDP-star luminescence, selectivity assay for TNAP inhibitor project, primary screen (AID 1019)
Settings: purified bovine IAP, 30 min, at 20 µM, active compounds read high
Outline: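 test system = bovine IAP enzyme | medium = DEA buffer 100 mM, pH 9.8, with MgCl2 1.0 mM, ZnCl2 0.02 mM | detection = luminescence | dosing = single compound dose of 20 µM, 2% DMSO final | incubation = 30 min reaction at room temperature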

inhibition, inactive:
CCCC(=O)OCC(=O)Nc1cc(Cl)ccc1[N+](=O)[O-] 12.7%
O=C(COC(=O)CC1CC2CCC1C2)NC(=O)NC1CCCC1 (configuration not stated) -11.4%
COC(=O)c1ccc(NC(=S)Nc2cccc(C)n2)cc1 0.2%
COc1ccccc1NC(=O)c1cc(Cl)nnc1Cl -4%
O=C(CCc1ccc(S(=O)(=O)N2CCOCC2)cc1)NN=C1CCCCCCC1 5%
O=C(COC(=O)CCCNC(=O)c1ccc(Cl)cc1)Nc1cc(Cl)ccc1Cl 33.8%
COc1cccc(/C=N/NC(=O)CNC(=O)c2ccc(S(=O)(=O)N3CCOCC3)cc2)c1OC 16.1%
CS(=O)(=O)Nc1ccc(C2=NN(S(C)(=O)=O)C(c3cccs3)C2)cc1 (configuration not stated) -11%
O=C(COC(=O)c1ccc(O)cc1)Nc1nccs1 -1.9%
COc1ccc(C(=O)NC2(C(F)(F)F)NC(=O)N(CCCc3ccccc3)C2=O)c(OC)c1OC (configuration not stated) -13%
CCCCC1N2CC3([N+](=O)[O-])CN1CC([N+](=O)[O-])(C2)C3(C)C (configuration not stated) 3.9%
Cc1cc(F)ccc1S(=O)(=O)N1CCCOC1CNC(=O)C(=O)NCCC1=CCCCC1 (configuration not stated) 6.4%
CC(C)=C1C2CCC1C1C(=O)N(NC(=O)c3ccco3)C(=O)C21 (configuration not stated) 41.2%
Cc1csc(NC(=O)CSc2ccc(-c3ccc(F)cc3)nn2)n1 -3.9%
CN(CC(=O)NCCc1ccccc1)S(=O)(=O)c1cnc[nH]1 5.2%
O=S1(=O)CCC(NC(=S)SCc2ccccc2Br)C1 (configuration not stated) 23.3%
CCCCNC(=O)CCn1c(=O)c2ccccc2n(Cc2cc(C)ccc2C)c1=O 15.7%
NC(=O)C1=C[C@H](c2csc3ccccc23)C[C@H](OCc2ccc(CO)cc2)O1 -16.7%
S=C(NC1CCCCC1)NN1CCOCC1 -0.1%
COc1ccccc1NC(=O)CCSc1nnc(-c2ccc(O)cc2)o1 3.5%
Nc1cccc(CCc2nc3ccccc3[nH]2)c1 12%
O=[N+]([O-])c1ccc(NCCCO)c(C(F)(F)F)c1 -0.5%
CC(C)c1nc2sc3c(c2c(=O)n1N)CC(C)(C)OC3 -5%
O=C(Nc1cccc(C(F)(F)F)c1)c1cnccn1 5.6%
COc1ccc(OCCCn2cccc2/C=C2/C(=N)N3OC(C)=CC3=NC2=O)cc1 13.7%
CCOC12CC(C)(C)CC(C)(CC3=C1C(=O)CC(C)(C)C3)C2 (configuration not stated) -12.4%
Cn1c(CCCOc2ccc(Cl)cc2Cl)n[nH]c1=S 25.8%

From PubChem BioAssay AID1019 (Sanford-Burnham Center for Chemical Genomics, 2008)
